Results from ChEMBL document CHEMBL1132599, “Bisquaternary ligands of the common allosteric site of M2 acetylcholine receptors: search for the minimum essential distances between the pharmacophoric elements” (J Med Chem, 1999).

Legend:
[1] = target: T1, Muscarinic acetylcholine receptor M2 (Sus scrofa, UniProt P06199); test: Allosteric potency against the dissociation of radioligand [3H]N-methylscopolamine from the porcine cardiac Muscarinic acetylcholine receptor M2
T1 sequence (P06199 whole entry): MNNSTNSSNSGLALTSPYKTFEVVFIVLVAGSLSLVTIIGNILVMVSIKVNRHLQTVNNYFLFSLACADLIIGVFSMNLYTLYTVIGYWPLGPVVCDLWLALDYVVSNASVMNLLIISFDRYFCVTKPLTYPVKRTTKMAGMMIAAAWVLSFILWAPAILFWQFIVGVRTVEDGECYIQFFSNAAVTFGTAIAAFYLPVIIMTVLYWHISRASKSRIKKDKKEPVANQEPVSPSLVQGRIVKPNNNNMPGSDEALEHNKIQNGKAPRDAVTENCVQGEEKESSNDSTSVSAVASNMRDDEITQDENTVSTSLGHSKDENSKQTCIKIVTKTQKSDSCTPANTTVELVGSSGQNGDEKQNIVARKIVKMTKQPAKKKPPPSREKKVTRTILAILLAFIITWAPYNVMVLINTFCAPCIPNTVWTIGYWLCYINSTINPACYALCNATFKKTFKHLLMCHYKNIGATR
In short: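 Porcine ventricular membranes: homogenized in 0.32 M sucrose, spun at 300g then 80000g, resuspended in 50 mM Tris-HCl pH 7.4. Labeled with 0.2 nM [3H]NMS for 30 min in 2.6 mM MgHPO4/45 mM Tris-HCl, pH 7.3, 37 °C. Dissociation started with 1 µM atropine plus modulator, sampled up to 2 h (some two-point, 0 and 4 min), then filtered and counted. EC50 is the concentration halving monoexponential k-1 (4–6 concentrations).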

[2] = Half life (t1/2) value of the compound.; assay type: ADME
In short: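 Chemical hydrolysis followed by UV spectroscopy for 24 h at 20 °C in TRIS-HCl–Mg buffer (3.6 mM MgHPO4, 50 mM TRIS, pH 7.3); half-life of the compound reported in hours.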

EC50 [1] [nM]	half-life [2] [h]	Compound
450	–	O=C1c2ccccc2C(=O)N1CCCO/N=C/c1cc[n+](CCCCCC[n+]2ccc(/C=N/OCCCN3C(=O)c4ccccc4C3=O)cc2)cc1
1400	–	O=C1c2ccccc2C(=O)N1CO/N=C/c1cc[n+](CCCCCC[n+]2ccc(/C=N/OCN3C(=O)c4ccccc4C3=O)cc2)cc1
50800	–	O=C1c2ccccc2C(=O)N1C[n+]1ccc(CCCc2cc[n+](CN3C(=O)c4ccccc4C3=O)cc2)cc1
510	–	O=C1c2ccccc2C(=O)N1CO/N=C/c1cc[n+](CCC[n+]2ccc(/C=N/OCN3C(=O)c4ccccc4C3=O)cc2)cc1
3800	14.5	C[N+](C)(CCCN1C(=O)c2ccccc2C1=O)CCC[N+](C)(C)CCCN1C(=O)c2ccccc2C1=O.[Br-].[Br-]
8820	–	C[N+](C)(CCCN1C(=O)c2ccccc2C1=O)CCCN1C(=O)c2ccccc2C1=O
350	–	O=C1c2ccccc2C(=O)N1CCCO/N=C/c1cc[n+](CCCC[n+]2ccc(/C=N/OCCCN3C(=O)c4ccccc4C3=O)cc2)cc1
4870	–	O=C1c2ccccc2C(=O)N1CCC[n+]1ccc(CCCc2cc[n+](CCCN3C(=O)c4ccccc4C3=O)cc2)cc1
2690	14	C[N+](C)(CCCC[N+](C)(C)CCCN1C(=O)c2ccccc2C1=O)CCCN1C(=O)c2ccccc2C1=O.[Br-].[Br-]
1900	–	O=C1c2ccccc2C(=O)N1CO/N=C/c1cc[n+](CCCC[n+]2ccc(/C=N/OCN3C(=O)c4ccccc4C3=O)cc2)cc1
2340	–	O=C1c2ccccc2C(=O)N1CCC[n+]1ccc(CCc2cc[n+](CCCN3C(=O)c4ccccc4C3=O)cc2)cc1
530	19.3	C[N+](C)(CCCCCCCCCC[N+](C)(C)CCCN1C(=O)c2ccccc2C1=O)CCCN1C(=O)c2ccccc2C1=O.[Br-].[Br-]
3490	–	O=C1c2ccccc2C(=O)N1CC[n+]1ccc(CCCc2cc[n+](CCN3C(=O)c4ccccc4C3=O)cc2)cc1
510	–	O=C1c2ccccc2C(=O)N1CCCO/N=C/c1cc[n+](CCCCC[n+]2ccc(/C=N/OCCCN3C(=O)c4ccccc4C3=O)cc2)cc1
370	16.4	C[N+](C)(CCCCCCC[N+](C)(C)CCCN1C(=O)c2ccccc2C1=O)CCCN1C(=O)c2ccccc2C1=O.[Br-].[Br-]
570	35.2	C[N+](C)(CCCCCCCC[N+](C)(C)CCCN1C(=O)c2ccccc2C1=O)CCCN1C(=O)c2ccccc2C1=O.[Br-].[Br-]
630	–	O=C1c2ccccc2C(=O)N1CCCC[n+]1ccc(CCCc2cc[n+](CCCCN3C(=O)c4ccccc4C3=O)cc2)cc1
1390	17.4	C[N+](C)(CCCCC[N+](C)(C)CCCN1C(=O)c2ccccc2C1=O)CCCN1C(=O)c2ccccc2C1=O.[Br-].[Br-]
1440	18	C[N+](C)(CCCCCC[N+](C)(C)CCCN1C(=O)c2ccccc2C1=O)CCCN1C(=O)c2ccccc2C1=O.[Br-].[Br-]

Compound	EC50 [1] [nM]	half-life [2] [h]
O=C1c2ccccc2C(=O)N1CCCO/N=C/c1cc[n+](CCC[n+]2ccc(/C=N/OCCCN3C(=O)c4ccccc4C3=O)cc2)cc1	520	–
O=C1c2ccccc2C(=O)N1CCCC[n+]1ccc(CCc2cc[n+](CCCCN3C(=O)c4ccccc4C3=O)cc2)cc1	470	–
O=C1c2ccccc2C(=O)N1CCCC[n+]1ccc(-c2cc[n+](CCCCN3C(=O)c4ccccc4C3=O)cc2)cc1	4650	–
